ChEMBL document CHEMBL1926550, “Synthesis and antibacterial activity of naphthyridone derivatives containing mono/difluoro-methyloxime pyrrolidine scaffolds” (2012)
Converted amounts (≈) assume the structure as drawn.

Legend:
Format in all cases: functional
Escherichia coli [1] = experiment: Antibacterial activity against Escherichia coli 10-1 after 18 hrs by two fold serial dilution method; conditions: 10-1, 18 h
Method in brief: (§1)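 Agar two-fold serial dilution in melted Mueller-Hinton agar, final concentrations 128 down to 0.008 μg/mL. Plates inoculated with 10⁴ cfu and incubated at 35 °C for 18 h. MIC taken as the lowest concentration giving no visible growth on the plate.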

Escherichia coli [2] = experiment: Antibacterial activity against Escherichia coli 10-2 after 18 hrs by two fold serial dilution method; conditions: 10-2, 18 h; method in brief: as §1
Escherichia coli [3] = experiment: Antibacterial activity against Escherichia coli 10-3 after 18 hrs by two fold serial dilution method; conditions: 10-3, 18 h; method in brief: as §1
Klebsiella pneumoniae [4] = experiment: Antibacterial activity against Klebsiella pneumoniae 09-2 after 18 hrs by two fold serial dilution method; conditions: 09-2, 18 h; method in brief: as §1
Klebsiella pneumoniae [5] = experiment: Antibacterial activity against Klebsiella pneumoniae 10-1 after 18 hrs by two fold serial dilution method; conditions: 10-1, 18 h; method in brief: as §1
Klebsiella pneumoniae [6] = experiment: Antibacterial activity against Klebsiella pneumoniae 10-3 after 18 hrs by two fold serial dilution method; conditions: 10-3, 18 h; method in brief: as §1
Pseudomonas aeruginosa [7] = experiment: Antibacterial activity against Pseudomonas aeruginosa ATCC 27853 after 18 hrs by two fold serial dilution method; conditions: ATCC 27853, 18 h; method in brief: as §1
Pseudomonas aeruginosa [8] = experiment: Antibacterial activity against Pseudomonas aeruginosa 10-1 after 18 hrs by two fold serial dilution method; conditions: 10-1, 18 h; method in brief: as §1
Pseudomonas aeruginosa [9] = experiment: Antibacterial activity against Pseudomonas aeruginosa 10-2 after 18 hrs by two fold serial dilution method; conditions: 10-2, 18 h; method in brief: as §1
Pseudomonas aeruginosa [10] = experiment: Antibacterial activity against Pseudomonas aeruginosa 10-3 after 18 hrs by two fold serial dilution method; conditions: 10-3, 18 h; method in brief: as §1
Staphylococcus aureus [11] = experiment: Ratio of ciprofloxacin MIC to compound MIC for methicillin-resistant Staphylococcus aureus 10-2
Staphylococcus aureus [12] = experiment: Ratio of gemifloxacin MIC to compound MIC for methicillin-resistant Staphylococcus aureus 10-2
Staphylococcus aureus [13] = experiment: Ratio of moxifloxacin MIC to compound MIC for methicillin-resistant Staphylococcus aureus 10-2
Enterococcus faecalis [14] = experiment: Ratio of ciprofloxacin MIC to compound MIC for Enterococcus faecalis 09-2
Enterococcus faecalis [15] = experiment: Ratio of gemifloxacin MIC to compound MIC for Enterococcus faecalis 09-2
Enterococcus faecalis [16] = experiment: Ratio of moxifloxacin MIC to compound MIC for Enterococcus faecalis 09-2
Enterococcus faecium [17] = experiment: Antibacterial activity against Enterococcus faecium 09-1 after 18 hrs by two fold serial dilution method; conditions: 09-1, 18 h; method in brief: as §1
Staphylococcus aureus [18] = experiment: Antibacterial activity against Staphylococcus aureus ATCC 25923 after 18 hrs by two fold serial dilution method; conditions: ATCC 25923, 18 h; method in brief: as §1
Staphylococcus aureus [19] = experiment: Antibacterial activity against methicillin-resistant Staphylococcus aureus 10-1 after 18 hrs by two fold serial dilution method; conditions: 10-1, 18 h
Method in brief: (§2)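 Agar two-fold serial dilution in melted Mueller-Hinton agar, 128 to 0.008 μg/mL. Plates inoculated with 10⁴ cfu, incubated 35 °C for 18 h. MIC taken as lowest concentration giving no visible growth on the plate.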

Staphylococcus aureus [20] = experiment: Antibacterial activity against methicillin-resistant Staphylococcus aureus 10-2 after 18 hrs by two fold serial dilution method; conditions: 10-2, 18 h; method in brief: as §2
Staphylococcus aureus [21] = experiment: Antibacterial activity against methicillin-resistant Staphylococcus aureus 10-3 after 18 hrs by two fold serial dilution method; conditions: 10-3, 18 h; method in brief: as §2
Staphylococcus aureus [22] = experiment: Antibacterial activity against methicillin-resistant Staphylococcus aureus 10-4 after 18 hrs by two fold serial dilution method; conditions: 10-4, 18 h; method in brief: as §2
Staphylococcus aureus [23] = experiment: Antibacterial activity against methicillin-sensitive Staphylococcus aureus 10-1 after 18 hrs by two fold serial dilution method; conditions: 10-1, 18 h; method in brief: as §1
Staphylococcus aureus [24] = experiment: Antibacterial activity against methicillin-sensitive Staphylococcus aureus 10-2 after 18 hrs by two fold serial dilution method; conditions: 10-2, 18 h; method in brief: as §1
Staphylococcus aureus [25] = experiment: Antibacterial activity against methicillin-sensitive Staphylococcus aureus 10-3 after 18 hrs by two fold serial dilution method; conditions: 10-3, 18 h; method in brief: as §1
Staphylococcus aureus [26] = experiment: Antibacterial activity against methicillin-sensitive Staphylococcus aureus 10-4 after 18 hrs by two fold serial dilution method; conditions: 10-4, 18 h; method in brief: as §1
Staphylococcus aureus [27] = experiment: Antibacterial activity against methicillin-sensitive Staphylococcus aureus 10-5 after 18 hrs by two fold serial dilution method; conditions: 10-5, 18 h; method in brief: as §1
Staphylococcus aureus [28] = experiment: Antibacterial activity against methicillin-sensitive Staphylococcus aureus 10-6 after 18 hrs by two fold serial dilution method; conditions: 10-6, 18 h; method in brief: as §1
[29] = tested on: Staphylococcus epidermidis; experiment: Antibacterial activity against methicillin-resistant Staphylococcus epidermidis 10-1 after 18 hrs by two fold serial dilution method; conditions: 10-1, 18 h; method in brief: as §2
[30] = tested on: Staphylococcus epidermidis; experiment: Antibacterial activity against methicillin-resistant Staphylococcus epidermidis 10-2 after 18 hrs by two fold serial dilution method; conditions: 10-2, 18 h; method in brief: as §2
[31] = tested on: Staphylococcus epidermidis; experiment: Antibacterial activity against methicillin-sensitive Staphylococcus epidermidis 10-1 after 18 hrs by two fold serial dilution method; conditions: 10-1, 18 h; method in brief: as §1
[32] = tested on: Staphylococcus epidermidis; experiment: Antibacterial activity against methicillin-sensitive Staphylococcus epidermidis 10-2 after 18 hrs by two fold serial dilution method; conditions: 10-2, 18 h; method in brief: as §1
Streptococcus pneumoniae = experiment: Antibacterial activity against Streptococcus pneumoniae 10-1 after 18 hrs by two fold serial dilution method; conditions: 10-1, 18 h; method in brief: as §1
Enterococcus faecium [33] = experiment: Antibacterial activity against Enterococcus faecium 09-2 after 18 hrs by two fold serial dilution method; conditions: 09-2, 18 h; method in brief: as §1
Enterococcus faecium [34] = experiment: Antibacterial activity against Enterococcus faecium 09-3 after 18 hrs by two fold serial dilution method; conditions: 09-3, 18 h; method in brief: as §1
Enterococcus faecium [35] = experiment: Antibacterial activity against Enterococcus faecium 09-4 after 18 hrs by two fold serial dilution method; conditions: 09-4, 18 h; method in brief: as §1
Enterococcus faecium [36] = experiment: Antibacterial activity against Enterococcus faecium 09-5 after 18 hrs by two fold serial dilution method; conditions: 09-5, 18 h; method in brief: as §1
Enterococcus faecium [37] = experiment: Antibacterial activity against Enterococcus faecium 09-6 after 18 hrs by two fold serial dilution method; conditions: 09-6, 18 h; method in brief: as §1
Enterococcus faecalis [38] = experiment: Antibacterial activity against Enterococcus faecalis 09-1 after 18 hrs by two fold serial dilution method; conditions: 09-1, 18 h; method in brief: as §1
Enterococcus faecalis [39] = experiment: Antibacterial activity against Enterococcus faecalis 09-2 after 18 hrs by two fold serial dilution method; conditions: 09-2, 18 h; method in brief: as §1
Escherichia coli [40] = experiment: Antibacterial activity against Escherichia coli ATCC 25922 after 18 hrs by two fold serial dilution method; conditions: ATCC 25922, 18 h; method in brief: as §1
Escherichia coli [41] = experiment: Antibacterial activity against Escherichia coli 09-1 after 18 hrs by two fold serial dilution method; conditions: 09-1, 18 h; method in brief: as §1
Escherichia coli [42] = experiment: Antibacterial activity against Escherichia coli 09-2 after 18 hrs by two fold serial dilution method; conditions: 09-2, 18 h; method in brief: as §1
Escherichia coli [43] = experiment: Antibacterial activity against Escherichia coli 09-3 after 18 hrs by two fold serial dilution method; conditions: 09-3, 18 h; method in brief: as §1

CC1(CN)CN(c2nc3c(cc2F)c(=O)c(C(=O)O)cn3C2CC2)C/C1=N\OCF (racemic)
MIC (Escherichia coli [1]): 64 µg/mL (≈ 152 µM) | MIC (Escherichia coli [2]): 0.125 µg/mL (≈ 0.297 µM) | MIC (Escherichia coli [3]): 32 µg/mL (≈ 75.9 µM) | MIC (Klebsiella pneumoniae [4]): 128 µg/mL (≈ 304 µM) | MIC (Klebsiella pneumoniae [5]): 0.015 µg/mL (≈ 0.0356 µM) | MIC (Klebsiella pneumoniae [6]): 0.125 µg/mL (≈ 0.297 µM) | MIC (Pseudomonas aeruginosa [7]): 0.125 µg/mL (≈ 0.297 µM) | MIC (Pseudomonas aeruginosa [8]): 0.008 µg/mL (≈ 0.019 µM) | MIC (Pseudomonas aeruginosa [9]): 16 µg/mL (≈ 38 µM) | MIC (Pseudomonas aeruginosa [10]): 4 µg/mL (≈ 9.49 µM) | Ratio (Staphylococcus aureus [11]): 64 | Ratio (Staphylococcus aureus [12]): 2 | Ratio (Staphylococcus aureus [13]): 32 | Ratio (Enterococcus faecalis [14]): 64 | Ratio (Enterococcus faecalis [15]): 4 | Ratio (Enterococcus faecalis [16]): 16 | MIC (Enterococcus faecium [17]): 16 µg/mL (≈ 38 µM) | MIC (Staphylococcus aureus [18]): 0.008 µg/mL (≈ 0.019 µM) | MIC (Staphylococcus aureus [19]): 4 µg/mL (≈ 9.49 µM) | MIC (Staphylococcus aureus [20]): 0.25 µg/mL (≈ 0.593 µM) | MIC (Staphylococcus aureus [21]): 4 µg/mL (≈ 9.49 µM) | MIC (Staphylococcus aureus [22]): 4 µg/mL (≈ 9.49 µM) | MIC (Staphylococcus aureus [23]): 0.06 µg/mL (≈ 0.142 µM) | MIC (Staphylococcus aureus [24]): 1 µg/mL (≈ 2.37 µM) | MIC (Staphylococcus aureus [25]): 0.25 µg/mL (≈ 0.593 µM) | MIC (Staphylococcus aureus [26]): 0.06 µg/mL (≈ 0.142 µM) | MIC (Staphylococcus aureus [27]): 0.03 µg/mL (≈ 0.0712 µM) | MIC (Staphylococcus aureus [28]): 0.125 µg/mL (≈ 0.297 µM) | MIC [29]: 1 µg/mL (≈ 2.37 µM) | MIC [30]: 0.5 µg/mL (≈ 1.19 µM) | MIC [31]: 8 µg/mL (≈ 19 µM) | MIC [32]: 64 µg/mL (≈ 152 µM) | MIC (Streptococcus pneumoniae): 0.5 µg/mL (≈ 1.19 µM) | MIC (Enterococcus faecium [33]): 16 µg/mL (≈ 38 µM) | MIC (Enterococcus faecium [34]): 8 µg/mL (≈ 19 µM) | MIC (Enterococcus faecium [35]): 0.06 µg/mL (≈ 0.142 µM) | MIC (Enterococcus faecium [36]): 16 µg/mL (≈ 38 µM) | MIC (Enterococcus faecium [37]): 0.06 µg/mL (≈ 0.142 µM) | MIC (Enterococcus faecalis [38]): 4 µg/mL (≈ 9.49 µM) | MIC (Enterococcus faecalis [39]): 1 µg/mL (≈ 2.37 µM) | MIC (Escherichia coli [40]): 0.008 µg/mL (≈ 0.019 µM) | MIC (Escherichia coli [41]): 64 µg/mL (≈ 152 µM) | MIC (Escherichia coli [42]): > 128 µg/mL | MIC (Escherichia coli [43]): 32 µg/mL (≈ 75.9 µM)
